Laboratory results: ChEMBL document CHEMBL1143004, “Structure-activity relationship among purpurinimides and bacteriopurpurinimides: trifluoromethyl substituent enhanced the photosensitizing efficacy” (J Med Chem, 2007)

Key:
[1] = Ratio of drug level in tumor to skin of C3H mouse bearing RIF tumors after 24 hrs by IRS; format: ADME; details: in vivo
Procedure, shortened: (§1)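 In vivo reflectance spectroscopy in female C3H/RIF or BALB/c/colon-26 mice. Baseline spectrum recorded via fiber bundles on tumor plus overlying skin and on normal skin. Drug 2.5–5.0 µmol/kg i.v. by tail vein, then spectra recorded up to 2 days. Post- to pre-injection spectral ratio compared in tumor versus skin. n = 3.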

[2] = Photosensitizing efficacy in C3H mouse bearing RIF tumors measured as tumor free at 0.4 umol/kg and light dose 135 J/cm2 after 60 days; format: functional
Procedure, shortened: (§2)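 Female C3H mice given s.c. RIF cells (3 × 10⁵) or female BALB/c mice given colon-26 cells (1 × 10⁶), both on right posterior shoulder. Drug in 1% Tween 80/HBSS given i.v. the day before light, hair depilated. At 24 h p.i., restrained unanaesthetized mice (10/group) got a 1 cm² argon-pumped dye laser spot, 135 J/cm² at 75 mW/cm². Tumor volume L·W²/2; cure = no palpable tumor.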

Colon 26 = test: Photosensitizing efficacy in Balb/C mouse implanted with colon26 tumors measured as tumor free at 0.7 umol/kg and light dose 135 J/cm2 after 90 days; format: functional; procedure, shortened: as §2
[3] = Photosensitizing efficacy in C3H mouse bearing RIF tumors measured as tumor free at 0.7 umol/kg and light dose 135 J/cm2 after 90 days; format: functional; procedure, shortened: as §2
[4] = Ratio of drug level in tumor to skin of Balb/C mouse implanted with colon26 tumor after 24 hrs by IRS; format: ADME; details: in vivo; procedure, shortened: as §1
RIF = test: Photosensitizing efficacy in RIF cells after 48 hrs by MTT assay in presence of light; format: functional, cell-based
Procedure, shortened: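 RIF cells, 5 × 10³/well, seeded in α-MEM with 10% FCS. Next day drug added at 1.25–20 µM (formulated in 1% Tween 80/5% dextrose, diluted in medium), 24 h dark at 37 °C. Medium replaced, then 708 nm (purpurinimides) or 791 nm (bacteriopurpurinimides) at 3.2 mW/cm², 0.5–20 J/cm². After 48 h dark, MTT 4 h, DMSO, A560. Survival relative to dark and light controls; four wells per point, SD from three experiments.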

Structure (SMILES) | Ratio [1] | further results
CCCCOC(C)c1c(C)c2cc3nc(c4c5[nH]c(cc6nc(cc1[nH]2)C(C)=C6CC)c(C)c5C(=O)N(Cc1cc(C(F)(F)F)cc(C(F)(F)F)c1)C4=O)[C@@H](CCC(=O)Nc1ccc(CC(CN(CCN(CC(=O)O)CC(=O)O)CC(=O)O)N(CC(=O)O)CC(=O)O)cc1)[C@@H]3C (stereo partly drawn) | 3.68 | Activity (Colon 26): 70%; Activity [3]: 70%; Ratio [4]: 5.06
CCCCOC(C)c1c(C)c2cc3nc(c4c5[nH]c(cc6nc(cc1[nH]2)C(C)=C6CC)c(C)c5C(=O)N(Cc1cc(C(F)(F)F)cc(C(F)(F)F)c1)C4=O)[C@@H](CCC(=O)OC)[C@@H]3C (stereo partly drawn) | 4.76 | Activity (Colon 26): 30%; Activity (RIF): Dose-dependent effect; Activity [3]: 30%; Ratio [4]: 3.38
CCCCCCCOC(C)c1c(C)c2cc3nc(c4c5[nH]c(cc6nc(cc1[nH]2)[C@@H](C)[C@@H]6CC)c(C)c5C(=O)N(Cc1cc(C(F)(F)F)cc(C(F)(F)F)c1)C4=O)[C@@H](CCC(=O)OC)[C@@H]3C (stereo partly drawn) | 6.87 | 
CCCCCCCCCCCCOC(C)c1c(C)c2cc3nc(c4c5[nH]c(cc6nc(cc1[nH]2)C(C)=C6CC)c(C)c5C(=O)N(Cc1cc(C(F)(F)F)cc(C(F)(F)F)c1)C4=O)[C@@H](CCC(=O)OC)[C@@H]3C (stereo partly drawn) | 1.82 | Activity [2]: 50%
CC[C@@H]1c2cc3[nH]c4c(c5nc(cc6[nH]c(cc(n2)[C@H]1C)c(C(C)OC)c6C)[C@@H](C)[C@@H]5CCC(=O)OC)C(=O)N(Cc1cc(C(F)(F)F)cc(C(F)(F)F)c1)C(=O)c4c3C (stereo partly drawn) | 1.91 | 

The next lines start with results.

Ratio [1] | Structure (SMILES) | further results
5.3 | CCCCOC(C)c1c(C)c2cc3nc(c4c5[nH]c(cc6nc(cc1[nH]2)[C@@H](C)[C@@H]6CC)c(C)c5C(=O)N(Cc1cc(C(F)(F)F)cc(C(F)(F)F)c1)C4=O)[C@@H](CCC(=O)OC)[C@@H]3C (stereo partly drawn) | 
8.89 | CCCCCCCCCCCCOC(C)c1c(C)c2cc3nc(c4c5[nH]c(cc6nc(cc1[nH]2)[C@@H](C)[C@@H]6CC)c(C)c5C(=O)N(Cc1cc(C(F)(F)F)cc(C(F)(F)F)c1)C4=O)[C@@H](CCC(=O)OC)[C@@H]3C (stereo partly drawn) | Activity [2]: 60%
1.97 | CCCCCCCOC(C)c1c(C)c2cc3nc(c4c5[nH]c(cc6nc(cc1[nH]2)C(C)=C6CC)c(C)c5C(=O)N(Cc1cc(C(F)(F)F)cc(C(F)(F)F)c1)C4=O)[C@@H](CCC(=O)OC)[C@@H]3C (stereo partly drawn) | 
2.48 | CCC1=C(C)c2cc3[nH]c(cc4nc(c5c6[nH]c(cc1n2)c(C)c6C(=O)N(Cc1cc(C(F)(F)F)cc(C(F)(F)F)c1)C5=O)[C@@H](CCC(=O)OC)[C@@H]4C)c(C)c3C(C)OC (stereo partly drawn) | 
